The target of one data set is Hsp90. Briefly: Hsp90 binding assay. As to conditions: read-out: Hsp90 binding; binding to SKBr3 cell extracts; competition with GM-Cy3B.
In the next data set the test system is scanMAX 402 kinase panel. Briefly: scanMAX kinase screen. As to conditions: at 10 μM. Format: binding. Put shortly:
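Competition binding: DNA-tagged kinases (T7 phage in BL21-derived E. coli lysates, or HEK-293-expressed) mixed with biotinylated-ligand streptavidin magnetic beads and test compound (10 μM; 40× DMSO stocks) in SeaBlock/0.17× PBS/Tween 20/6 mM DTT, 1 h RT. Beads washed, eluted 30 min with 0.5 μM free ligand; bound kinase by qPCR. S-score: kinases bound divided by distinct non-mutant kinases tested.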

The target of a further data set is c-Met (Homo sapiens, UniProt P08581). The data set is described as follows: scanMAX kinase screen, c-Met. Format: binding. As to conditions: at 10 μM. Put shortly: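 Kinase-tagged T7 phage (BL21-derived E. coli host) or HEK-293-made DNA-tagged kinase competed against an immobilised active-site ligand on streptavidin magnetic beads, with test compound at 10 μM (from 40× DMSO stock). Run in SeaBlock/PBS/Tween/DTT binding buffer for 1 h at room temperature. Beads then washed and eluted with 0.5 μM non-biotinylated ligand; kinase in eluate quantified by qPCR.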

For another data set, the system named is PARP. Briefly: PARP cleavage by Western blot in SKBr3. Type of data set: cell-based. As to conditions: Homo sapiens, SK-BR-3, read-out: cPARP (PARP cleavage). The method, boiled down: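 SK-BR-3 cells grown in DME/F12 with 10% FBS, 1% L-glutamine and penicillin/streptomycin to 60–70% confluence, then exposed to test compound or DMSO vehicle. Lysed in 50 mM Tris pH 7.4, 150 mM NaCl, 1% NP-40; protein by BCA. 10–50 μg lysate run on SDS–PAGE, blotted to nitrocellulose, probed with rabbit anti-PARP p85 fragment (1:500), then peroxidase secondary (1:3000).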
A general note: In western blotting, separated proteins are transferred to a membrane and probed.

The next data set can be described thus: Aqueous solubility. Type of data set: physicochemical.
A further data set concerns the target Hsp70. As to conditions: read-out: Kd for Hsp70; cited from earlier work.
Data set [1] can be described thus: LC/MS–MS analyses of cellular extracts. Format: in vitro ADME. As to conditions: after 10 min of incubation; data not shown.

Each structure is given as a SMILES string.

This is an account of results in PMC3983365 (Journal of medicinal chemistry, 2014).

One may read the Kd as the concentration at which binding is half-saturated.

Chain of c-Met (P08581 25-1390): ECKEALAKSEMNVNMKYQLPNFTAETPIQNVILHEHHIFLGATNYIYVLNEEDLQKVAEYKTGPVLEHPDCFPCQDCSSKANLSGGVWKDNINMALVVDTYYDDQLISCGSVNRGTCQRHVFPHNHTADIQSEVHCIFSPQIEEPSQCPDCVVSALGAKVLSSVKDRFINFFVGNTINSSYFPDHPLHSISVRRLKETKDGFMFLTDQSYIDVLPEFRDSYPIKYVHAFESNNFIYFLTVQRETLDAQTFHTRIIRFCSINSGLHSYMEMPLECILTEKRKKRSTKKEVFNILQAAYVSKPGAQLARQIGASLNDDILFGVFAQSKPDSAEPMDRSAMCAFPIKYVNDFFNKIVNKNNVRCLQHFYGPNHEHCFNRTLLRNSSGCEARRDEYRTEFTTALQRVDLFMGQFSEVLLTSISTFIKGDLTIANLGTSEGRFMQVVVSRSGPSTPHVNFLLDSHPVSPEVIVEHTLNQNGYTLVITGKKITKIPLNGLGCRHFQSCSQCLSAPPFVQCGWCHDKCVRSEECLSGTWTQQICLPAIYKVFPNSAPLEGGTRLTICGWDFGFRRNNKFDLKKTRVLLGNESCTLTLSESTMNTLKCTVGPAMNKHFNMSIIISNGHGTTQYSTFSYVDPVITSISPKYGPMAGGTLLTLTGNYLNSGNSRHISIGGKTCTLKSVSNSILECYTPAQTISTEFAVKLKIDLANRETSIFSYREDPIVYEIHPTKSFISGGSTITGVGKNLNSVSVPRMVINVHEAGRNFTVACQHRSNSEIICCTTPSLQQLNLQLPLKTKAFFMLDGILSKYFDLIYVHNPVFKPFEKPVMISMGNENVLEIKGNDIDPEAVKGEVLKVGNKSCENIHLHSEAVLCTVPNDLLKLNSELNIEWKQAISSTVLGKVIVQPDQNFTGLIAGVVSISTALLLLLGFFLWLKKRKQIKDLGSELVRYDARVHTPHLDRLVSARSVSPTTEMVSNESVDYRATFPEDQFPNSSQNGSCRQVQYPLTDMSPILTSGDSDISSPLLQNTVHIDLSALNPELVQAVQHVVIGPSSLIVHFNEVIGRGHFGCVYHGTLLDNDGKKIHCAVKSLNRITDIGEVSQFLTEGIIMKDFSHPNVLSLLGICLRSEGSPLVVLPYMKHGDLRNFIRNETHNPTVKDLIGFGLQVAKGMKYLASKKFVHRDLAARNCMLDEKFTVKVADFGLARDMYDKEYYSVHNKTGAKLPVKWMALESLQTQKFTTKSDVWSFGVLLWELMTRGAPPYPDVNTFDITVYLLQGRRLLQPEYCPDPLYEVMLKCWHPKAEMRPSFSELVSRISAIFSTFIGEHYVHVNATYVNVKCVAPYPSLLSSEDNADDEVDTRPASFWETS

As to `C=CC(=O)Nc1cc(N)nc(Sc2c(OC)nc(N3CCN(C)CC3)nc2OC)n1` [17a, N-(6-Amino-2-((4,6-dimethoxy-2-(4-methylpiperazin-1-yl)-pyrimidin-5-yl)thio)pyrimidin-4-yl)acrylamide], the IC50 at Hsp90 is above 500 µM. Moreover, in the data set on scanMAX 402 kinase panel, the “activity against the scanMAX 402 kinase panel” value is listed as “inert”. Moreover, the “kinase hit in scanMAX screen” value at c-Met was “potential low-affinity kinase hit”. In the data set with PARP, the EC50 is 2 µM.
With `C=CC(=O)Nc1cc(N)nc(Sc2c(OCC)nc(N3CCN(C)CC3)nc2OCC)n1` [20a, N-(6-Amino-2-((4,6-diethoxy-2-(4-methylpiperazin-1-yl)-pyrimidin-5-yl)thio)pyrimidin-4-yl)acrylamide], on Hsp90, the IC50 was above 500 µM.
The same measure, in the same setting: under `C=CC(=O)Nc1cc(N)nc(Sc2c(OCC)nc(N3CCCCC3)nc2OCC)n1` [20c, N-(6-Amino-2-((4,6-diethoxy-2-(piperidin-1-yl)pyrimidin-5-yl)-thio)pyrimidin-4-yl)acrylamide] stands above 500 µM; under `C=CC(=O)Nc1ccnc(Sc2c(OC)nc(N3CCN(C)CC3)nc2OC)n1` [27a, N-(2-((4,6-Dimethoxy-2-(4-methylpiperazin-1-yl)pyrimidin-5-yl)-thio)pyrimidin-4-yl)acrylamide], above 500 µM.
`C=CC(=O)Nc1ccnc(Sc2c(OC)nc(N3CCCC3)nc2OC)n1` [27d, N-(2-((4,6-Dimethoxy-2-(pyrrolidin-1-yl)pyrimidin-5-yl)thio)-pyrimidin-4-yl)acrylamide]: the IC50 at Hsp90 is above 500 µM. Also, in the data set “Aqueous solubility”, the aqueous solubility result was “poor aqueous solubility”.
As to `C=CC(=O)Nc1ccnc(Sc2c(C)nc(N3CCN(C)CC3)nc2C)n1` [42a, N-(2-((4,6-Dimethyl-2-(4-methylpiperazin-1-yl)pyrimidin-5-yl)-thio)pyrimidin-4-yl)acrylamide], the IC50 on Hsp90 was above 500 µM. Also, in the data set on PARP, the EC50 turned out to be 5 µM.
Turning to `C=C(C)C(=O)Nc1ccnc(Sc2c(C)nc(N3CCN(C)CC3)nc2C)n1` [42c, N-(2-((4,6-Dimethyl-2-(4-methylpiperazin-1-yl)pyrimidin-5-yl)-thio)pyrimidin-4-yl)methacrylamide], the IC50 at Hsp90 was above 500 µM.
Same read-out and setting: the figure for `C=CC(=O)Nc1cc(N)nc(Sc2c(OC)nc(N3CCN(CCOCCOCCOCCO)CC3)nc2OC)n1` [44a] is above 500 µM.
With `C=CC(=O)Nc1cc(N)nc(Sc2c(OC)nc(N3CCN(C)CC3)nc2OCCOCCOCCOCCO)n1` [45a], the IC50 at Hsp90 is above 500 µM.
Turning to `Nc1ncnc2c1ncn2[C@@H]1O[C@H](COP(=O)(O)OP(=O)(O)O)[C@@H](O)[C@H]1O` [ADP], the Kd on Hsp70 is 0.11 to 0.5 µM.
Take `O=c1c(O)c(-c2cc(O)c(O)c(O)c2)oc2cc(O)cc(O)c12` [compound 4, myricetin, reference compound]: the “stability in the cells (agent detected in cellular extracts)” value in data set [1] is listed as “virtually undetectable”. The EC50 with PARP was above 100 µM.
Turning to `N#Cc1ccc(COC[C@H]2O[C@@H](n3c(NCc4ccc(Cl)c(Cl)c4)nc4c(N)ncnc43)[C@H](O)[C@@H]2O)cc1` [compound 7, reference compound], the Kd at Hsp70 was 0.3 µM.
For `C=CC(=O)Nc1cc(N)nc(Sc2c(OC)nc(N)nc2OC)n1` [compound 31, N-(6-Amino-2-((2-amino-4,6-dimethoxypyrimidin-5-yl)thio)-pyrimidin-4-yl)acrylamide], at Hsp90, the IC50 is above 500 µM.
The same measure, in the same setting: the figure for `C=CC(=O)Nc1cccc(Sc2c(OC)nc(N3CCOCC3)nc2OC)c1` [compound 37, N-(3-((4,6-Dimethoxy-2-morpholinopyrimidin-5-yl)thio)phenyl)-acrylamide] is above 500 µM.
